An excerpt weighted towards active compounds, which were near 2.5% of everything screened.
HTR2A ag – mouse HTR2A agonism via beta-arrestin recruitment | activation, % at 7.6 µM | AID 624169 | 360,000 tested, 0.66% active | CHO-K1 mHTR2A beta-arrestin complementation, luminescence; percent of 30 µM serotonin response;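 active = activation above a run cutoff, the mean activation of all tested compounds plus 3 SD, cut at about 14% in these data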;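 also: 0% = plate median of compound wells and 100% = 30 µM serotonin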
dFosB activator – activators of mouse delta FosB homodimer | AID 493131 | P13346 | purified delta FosB, TAMRA-CDK5 oligo fluorescence polarization; percent of positive-control signal above neutral wells | 340,000 tested, 0.99% active | activation, % at 25 µM;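 active = mean activation above about 17%, with every replicate also reaching it, limit read from the data, passing the limit was not always enough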
VIM-2 inh – blocks Pseudomonas aeruginosa VIM-2 metallo-beta-lactamase; purified VIM-2, nitrocefin hydrolysis, epi-absorbance fluorescence; inhibition, % at 5.6 µM; 290,000 tested, 0.89% active;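 active = inhibition above the mean of all tested compounds plus 3 SD, cutoff set per screening run, cut at about 7.5% in these data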;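 also: red hydrolysis product quenches plate fluorescence so inhibitors raise well fluorescence; 0% = enzyme with DMSO and 100% = DMSO without enzyme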
IMP-1 inh-1 – blocks Pseudomonas aeruginosa IMP-1 metallo-beta-lactamase; purified IMP-1, nitrocefin hydrolysis, epi-absorbance fluorescence; AID 1556; inhibition, % at 5.6 µM; 290,000 tested, 0.45% active;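 active = inhibition above the mean plus 3 SD of all compounds in the same screening run, cut at about 4.5% in these data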;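 also: 0% = IMP-1 with DMSO and 100% = DMSO wells lacking enzyme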
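System: Purified IMP-1 | Read-out basis: Percent enzyme inhibition | Controls: IMP-1 with DMSO as 0%, enzyme-free DMSO as 100% | Replicates: One well per compound | Doses: 5.6 µM nominal single concentration | Detection: Epi-absorbance fluorescence, 480 nm excitation, 530 nm emission | Incubation: 25 °C, 15 min preincubation, 25 min reaction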
IMP-1 inh-2 – selectivity counter-screen for VIM-2 inhibitors: IMP-1 metallo-beta-lactamase inhibitors; inhibition, % at 5.6 µM; purified IMP-1, nitrocefin hydrolysis, epi-absorbance fluorescence; shares compounds with VIM-2 inh; 1,300 tested, under 10 active; AID 1856; call rule not given here;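 also: 0% = enzyme with vehicle and 100% = vehicle without enzyme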
VIM-2 FRET ctr – counter-screen for VIM-2 inhibitors: epi-absorbance artifacts via FRET. shares compounds with VIM-2 inh. purified VIM-2, CCF2 FRET substrate hydrolysis. inhibition, % at 5.6 µM. 1,300 tested, 23% active. AID 1857;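 active = inhibition above the mean of all tested compounds plus 3 SD, cut at about 19% in these data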;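 also: 0% = VIM-2 plus DMSO and 100% = no enzyme wells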
TEM-1 inh – TEM-1 inhibition, counter-screen for VIM-2 inhibitors; shares compounds with VIM-2 inh; Purified TEM-1, nitrocefin hydrolysis, epi-absorbance fluorescence; inhibition, % at 5.6 µM; 1,300 tested, 3% active; AID 1866;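 active = inhibition above that campaign's mean inhibition plus 3 SD, cut at about 0.46% in these data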;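 also: 0% = TEM-1 with DMSO and 100% = TEM-1 with 100 µM potassium clavulanate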
Target sequence (P62593 whole entry, looked up): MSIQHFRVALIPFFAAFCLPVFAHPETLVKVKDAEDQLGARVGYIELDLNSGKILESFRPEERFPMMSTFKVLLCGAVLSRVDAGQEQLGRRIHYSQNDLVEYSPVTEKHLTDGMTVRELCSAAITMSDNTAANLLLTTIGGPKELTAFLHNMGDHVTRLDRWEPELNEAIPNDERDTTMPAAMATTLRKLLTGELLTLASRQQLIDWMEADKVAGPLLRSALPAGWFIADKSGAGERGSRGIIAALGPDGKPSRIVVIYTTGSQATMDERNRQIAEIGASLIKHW
VIM-2 confirm 2 – confirmation of P. aeruginosa VIM-2 metallo-beta-lactamase inhibitors. shares compounds with VIM-2 inh. purified VIM-2, nitrocefin hydrolysis, epi-absorbance. inhibition, % at 5.6 µM. 1,300 tested, 96% active. AID 2187;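 active = inhibition of the VIM-2 beta-lactamase enzyme above about 11% from the earlier first-round screen, limit read from the data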;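 also: 0% = VIM-2 with DMSO and 100% = buffer wells without enzyme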
* = called active by the depositor; nt = no result shown.

SMILES	HTR2A ag	dFosB activator	VIM-2 inh	IMP-1 inh-1	IMP-1 inh-2	VIM-2 FRET ctr	TEM-1 inh	VIM-2 confirm 2
Cc1cccc(NC(=O)C2(c3ccccc3)CCOCC2)c1	-3	4	-1	-2	nt	nt	nt	nt
O=C(CCCCn1c(=O)c2ccccc2n(CC(=O)Nc2ccc(F)cc2)c1=O)NCc1ccco1	3	1	-1	-2	nt	nt	nt	nt
COc1ccccc1Nc1nnc(SCc2cc(=O)n3ccsc3n2)s1	-4	-15	13*	1	1	14	3.0*	12*
COc1ccccc1-c1n[nH]c(=S)n1Cc1ccco1	nt	nt	16*	-4	-3	47*	-7	29*
COc1ccc(-c2cc3c(=O)n(CC(=O)NCCCN4CCC(N5CCCCC5)CC4)nc(C)n3n2)cc1	5	-8	24*	-3	-3	1	-2	32*
Cc1sc2ncnc(N3CCN(S(=O)(=O)c4ccccc4)CC3)c2c1C	4	-8	nt	nt	nt	nt	nt	nt
COCc1c(C(=O)OCC(=O)c2c(N)n(CC(C)C)c(=O)n(C)c2=O)oc2ccccc12	-1	-7	0	-1	nt	nt	nt	nt
Cc1sc2ncnc(NCCCn3ccnc3)c2c1C	2	-6	21*	-3	-4	-4	-7	34*
CCN(CC)CCN(C(=O)c1cc2ccccc2cc1OC)c1nc2ccc(OC)cc2s1	-10	-5	-3	-4	nt	nt	nt	nt
CCOC(=O)N1CCC(N(CCOC)C(=O)Nc2ccc(CC)cc2)CC1	-6	-6	-1	-1	nt	nt	nt	nt
COc1ccc(C2=Nn3c(nnc3-c3ccccn3)SC2)cc1OC	6	-12	52*	-3	-3	-2	-7	67*
CC1CCCCC12NC(=O)N(CC(=O)N1CCN(c3ncccn3)CC1)C2=O (stereo not drawn)	4	-8	nt	nt	nt	nt	nt	nt
Cc1ccc(/C(O)=C2/C(=O)C(=O)N(Cc3cccnc3)C2c2ccccn2)cc1 (stereo not drawn)	2	-1	3	-3	nt	nt	nt	nt
CN(C)CCN1CCc2ccccc21	4	-2	23*	-6	-3	-4	-6	11*
Cc1csc(=O)n1CCC(=O)OCC(=O)NNC(=O)c1ccc(Cl)cc1	2	-4	nt	nt	nt	nt	nt	nt
Oc1[nH]c2ccccc2c1C=Nc1ccccc1	-1	0	12*	-1	-2	25*	-4	21*
O=C(COc1ccc2c3c(c(=O)oc2c1)CCCC3)NCCCn1ccnc1	3	-16	30*	-1	-1	-5	1.4*	41*
CCCCNC(=O)c1ccc(NC(=O)CC2SC(N3CCCC3)=NC2=O)cc1 (stereo not drawn)	-2	3	nt	nt	nt	nt	nt	nt
CCOc1ccc(/C=N/OC(C)C(=O)NCc2ccc3c(c2)OCO3)cc1 (stereo not drawn)	1	2	-3	-1	nt	nt	nt	nt
CCCNC(=O)C1(C)CCN(C(=O)c2ccc3c(c2)CCO3)C1 (stereo not drawn)	7	nt	nt	nt	nt	nt	nt	nt
O=C(Nc1ccc2nc(-c3cccnc3)[nH]c2c1)c1ccccc1F	-3	-1	49*	-1	-1	0	-1	4
Cc1ccc2c(c1)c(N=NC(N)=O)c(O)n2C	3	-4	13*	1	-3	-3	-4	19*
COc1ccc(CCNC(=O)CSc2ccc3ccccc3c2)cc1OC	-5	-6	-3	-2	nt	nt	nt	nt
CC(Oc1cc2oc(=O)c3c(c2cc1Cl)CCC3)C(=O)NC1CC(C)(C)NC(C)(C)C1 (stereo not drawn)	5	-10	25*	-5	-2	-4	-2	35*
CC(C)(C)OC(=O)C[C@@H]1C/C=C\C[C@H](CC(=O)N[C@H](CO)Cc2ccccc2)C(=O)N2CCC[C@H]2COC1=O	2	-8	nt	nt	nt	nt	nt	nt
O=[N+]([O-])c1ccc(-c2ccc(/C=N/n3cnnc3)o2)c(Br)c1	-2	-3	45*	-3	-2	7	-3	57*
Cc1c(C)c2ccc(OCC(=O)NCCCn3ccnc3)cc2oc1=O	-5	-10	21*	0	-4	-1	-6	32*
O=C(CSc1nnc(NC(=O)C2CCCCC2)s1)NCc1ccco1	1	-5	28*	-4	-4	62*	-7	43*
O=c1[nH]c2ccccc2nc1-c1nnnn1Cc1ccccc1	-5	nt	nt	nt	nt	nt	nt	nt

Screening results deposited in PubChem BioAssay by several laboratories.
